Results collected from several papers.
Compare with care: the assays were run in different laboratories.
Effect on: metabolic stability

| SMILES | test system | conditions | half-life |
| --- | --- | --- | --- |
| O=C(c1ccc(-n2sc3ncccc3c2=O)cc1)N1CCOCC1 | mouse, liver microsomes | – | > 120 min |
| C[C@]12CC[C@H]3[C@@H](CCC4=CC(=O)CC[C@@]43C)[C@@H]1CC[C@@H]2O | mouse, liver microsomes | 1 µM | 2.1 min |
| Nc1ncnc2c1c(Oc1cc(Cl)ccn1)nn2C1CCC(F)(F)CC1 | mouse, liver microsomes | 1 µM | ~25 min |
| Cc1cnc(Nc2ccc(C(=O)NC3CCN(C(=O)COCCOCCOCC(=O)N4CCC(NC(=O)c5ccc(Nc6ncc(C)c(Nc7ccc(Cl)c(NS(=O)(=O)C(C)(C)C)c7)n6)cc5F)CC4)CC3)c(F)c2)nc1Nc1ccc(Cl)c(NS(=O)(=O)C(C)(C)C)c1 | mouse, liver microsomes | – | 33 min |
| CN1CCCCC1Cn1cc(C(=O)c2cc([N+](=O)[O-])ccc2I)c2ccccc21 (racemic) | mouse, liver microsomes | – | 10.6 min |
| Cc1nc2c(=O)n(C)c(=O)nc-2n(C)n1 | mouse, liver microsomes | – | > 186 min |
| N=c1c2c(-c3ccccc3)c(-c3ccccc3)n(Cc3ccccc3)c2ncn1[C@H]1CC[C@H](O)CC1 | mouse, liver S9 | 1 µM | > 120 min |
| CCCCCCCCCCCCCCCCOCCCOP(=O)(O)CO[C@H](C)Cn1cnc2c(N)ncnc21.N | CD-1 mouse, liver microsomes | 3 µM, pH 7.4 | > 120 min |
| Nc1ncnc2c1c(Oc1cc(C(F)(F)F)ccn1)nn2C1CCC(F)(F)CC1 | mouse, liver microsomes | 1 µM | ~25 min |
| Cc1cc(C)nc(Nc2ncc(C(=O)NCCc3c(C)[nH]c4ccccc34)cn2)c1 | CD-1 mouse, hepatocytes | 1 µM | 39 min |
| C=C1NC(=O)[C@H](C)N(O)C(=O)[C@H]([C@@H](O)C(N)=O)N(C)C(=O)[C@H](C)OC(=O)[C@@H]2C[C@H](C)CN2C1=O | mouse, liver microsomes | – | > 120 min |
| C[C@H](Cn1cnc2c(N)ncnc21)OCP(=O)(O)OCCCOCCCCCCCCCCCCCCCC(F)(F)F.N | CD-1 mouse, liver microsomes | 3 µM, pH 7.4 | > 120 min |
| O=C(c1cc(-n2sc3ncccc3c2=O)ccc1Cl)N1CCOCC1 | mouse, liver microsomes | – | > 120 min |
